Assays:
[1] = system: Liver microsomes; experiment: Drug metabolism in human liver microsomes assessed as Metabolite M1 formation after 50 mins by UPLC-MS/MS analysis; type: ADME, Microsome
Summary of the method: (§1)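 Pooled human liver microsomes (30 donors), 0.5 mg protein/ml, in 50 mM Tris-HCl pH 7.4 with 5 mM MgCl2 and 50 mM piracetam (final 500 µL), triplicate tubes, 37 °C with shaking. After 10-min preincubation, reaction started with 2 mM NADPH. Stopped with cold ethyl acetate at the stated time, then centrifuged, reconstituted in mobile phase and analysed by UPLC-MS/MS.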

[2] = system: Liver microsomes; experiment: Drug metabolism in human liver microsomes assessed as Metabolite M1 formation after 40 mins by UPLC-MS/MS analysis; type: ADME, Microsome; summary of the method: as §1
[3] = system: Liver microsomes; experiment: Drug metabolism in human liver microsomes assessed as Metabolite M1 formation after 30 mins by UPLC-MS/MS analysis; type: ADME, Microsome; settings: 0.5 h; summary of the method: as §1
[4] = system: Liver microsomes; experiment: Drug metabolism in human liver microsomes assessed as Metabolite M1 formation after 20 mins by UPLC-MS/MS analysis; type: ADME, Microsome; summary of the method: as §1
[5] = system: Liver microsomes; experiment: Drug metabolism in human liver microsomes assessed as Metabolite M1 formation after 10 mins by UPLC-MS/MS analysis; type: ADME, Microsome; summary of the method: as §1
[6] = system: Liver microsomes; experiment: Metabolic stability in human liver microsomes assessed as retention time by UPLC-MS/MS analysis; type: ADME, Microsome
Summary of the method: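 UPLC on BEH column (1.7 µm) at 30 °C, isocratic acetonitrile/10 mM ammonium acetate pH 5.0 (15:85), 0.3 ml/min, 5 µL injection, PDA 209 nm with Q-TOF ESI positive mode.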

[7] = system: Rattus norvegicus; experiment: […] in Wistar rat assessed as Metabolite M1 at 50 mg/kg, po; type: ADME, organism-based; design: dose 50 mg/kg, route oral; settings: in vivo
[8] = system: Rattus norvegicus; experiment: Apparent elimination half life in Wistar rat assessed as Metabolite M1 at 50 mg/kg, po; type: ADME, organism-based; design: dose 50 mg/kg, route oral; settings: in vivo
[9] = system: Rattus norvegicus; experiment: Clearance in Wistar rat assessed as Metabolite M1 at 50 mg/kg, po; type: ADME, organism-based; design: dose 50 mg/kg, route oral; settings: in vivo
[10] = system: Rattus norvegicus; experiment: AUC (0 to infinity) in Wistar rat assessed as Metabolite M1 at 50 mg/kg, po; type: ADME, organism-based, Plasma; design: dose 50 mg/kg, route oral, time infinity; settings: in vivo
[11] = system: Rattus norvegicus; experiment: Tmax in Wistar rat assessed as Metabolite M1 at 50 mg/kg, po; type: ADME, organism-based; design: dose 50 mg/kg, route oral; settings: in vivo
[12] = system: Rattus norvegicus; experiment: AUC (0 to t) in Wistar rat assessed as Metabolite M1 at 50 mg/kg, po; type: ADME, organism-based, Plasma; design: dose 50 mg/kg, route oral; settings: in vivo
[13] = system: Rattus norvegicus; experiment: Cmax in Wistar rat assessed as Metabolite M1 at 50 mg/kg, po; type: ADME, organism-based; design: dose 50 mg/kg, route oral; settings: in vivo
[14] = system: Plasma; experiment: Stability in rat plasma assessed as metabolite M1 at 180 ng/ml after 10 days at -80 degC; type: ADME, cell-free; settings: 240 h
Summary of the method: (§2)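 M1 spiked into drug-free rat plasma at QC low and high levels, six replicates per level; extracted with ethyl acetate, UPLC-MS/MS. Conditions: bench top room temperature, frozen storage, three freeze–thaw cycles (frozen ≥12 h each), processed samples in autosampler. Stable if accuracy and precision within 15%; reported as % nominal and RSD.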

[15] = system: Plasma; experiment: Stability in rat plasma assessed as Metabolite M1at 20 ng/ml after 10 days at -80 degC; type: ADME, cell-free; settings: 240 h; summary of the method: as §2
[16] = system: Plasma; experiment: Stability in rat plasma assessed as metabolite M1 at 180 ng/ml after 24 hrs by autosampler analysis; type: ADME, cell-free; summary of the method: as §2
[17] = system: Plasma; experiment: Stability in rat plasma assessed as Metabolite M1at 20 ng/ml after 24 hrs by autosampler analysis; type: ADME, cell-free; summary of the method: as §2
[18] = system: Plasma; experiment: Stability in rat plasma assessed as metabolite M1 at 180 ng/ml during three freeze-thaw cycles; type: ADME, cell-free; summary of the method: as §2
[19] = system: Plasma; experiment: Stability in rat plasma assessed as metabolite M1 at 180 ng/ml after 30 days at -20 degC; type: ADME, cell-free; settings: 720 h; summary of the method: as §2
[20] = system: Plasma; experiment: Stability in rat plasma assessed as Metabolite M1at 20 ng/ml during three freeze-thaw cycles; type: ADME, cell-free; summary of the method: as §2
[21] = system: Plasma; experiment: Stability in rat plasma assessed as metabolite M1 at 180 ng/ml after 2 hrs at room temperature; type: ADME, cell-free; summary of the method: as §2
[22] = system: Plasma; experiment: Stability in rat plasma assessed as Metabolite M1at 20 ng/ml after 30 days at -20 degC; type: ADME, cell-free; settings: 720 h; summary of the method: as §2
[23] = system: Plasma; experiment: Stability in rat plasma assessed as Metabolite M1at 20 ng/ml after 2 hrs at room temperature; type: ADME, cell-free; summary of the method: as §2
[24] = system: Liver microsomes; experiment: Metabolic stability in human liver microsomes assessed as compound remaining after 50 mins by UPLC-MS/MS analysis; type: ADME, Microsome
[25] = system: Liver microsomes; experiment: Metabolic stability in human liver microsomes assessed as compound remaining after 40 mins by UPLC-MS/MS analysis; type: ADME, Microsome
[26] = system: Liver microsomes; experiment: Metabolic stability in human liver microsomes assessed as compound remaining after 30 mins by UPLC-MS/MS analysis; type: ADME, Microsome; settings: 0.5 h
[27] = system: Liver microsomes; experiment: Metabolic stability in human liver microsomes assessed as compound remaining after 20 mins by UPLC-MS/MS analysis; type: ADME, Microsome
[28] = system: Liver microsomes; experiment: Metabolic stability in human liver microsomes assessed as compound remaining after 10 mins by UPLC-MS/MS analysis; type: ADME, Microsome

What does the source list for `O=C(O)CN1CCCC1=O`?
Drug metabolism [1]: 13.89 µM; Drug metabolism [2]: 9.23 µM; Drug metabolism [3]: 6.45 µM; Drug metabolism [4]: 4.79 µM; Drug metabolism [5]: 2.42 µM; Retention_time [6]: 2.042 min

Which results are given for `NC(=O)CN1CCCC1=O` [PIRACETAM]?
MRT [7]: 5.542 h; betat1/2(app) [8]: 3.652 h; CL [9]: 887.3 mL/min/kg; AUC [10]: 939.178 µg·h/mL; Tmax [11]: 1 h; AUCt [12]: 928.445 µg·h/mL; Cmax [13]: 155.39 ng/mL; Drug metabolism [14]: 179.13 ng/mL; Drug metabolism [15]: 18.853 ng/mL; Drug metabolism [16]: 178.753 ng/mL; Drug metabolism [17]: 19.043 ng/mL; Drug metabolism [18]: 178.42 ng/mL; Drug metabolism [19]: 179.123 ng/mL; Drug metabolism [20]: 18.88 ng/mL; Drug metabolism [21]: 178.883 ng/mL; Drug metabolism [22]: 18.787 ng/mL; Drug metabolism [23]: 19.347 ng/mL; Stability [24]: 36.22 µM; Stability [25]: 40.56 µM; Stability [26]: 43.78 µM; Stability [27]: 45.66 µM; Stability [28]: 47.56 µM; Retention_time [6]: 2.726 min
